Experimental data pooled from the literature.
Target: Glycogen synthase kinase-3 alpha (GSK3A, Homo sapiens, UniProt P49840)

SMILES	assay	conditions	endpoint	result
Nc1ncc(-c2nc(N3CCOCC3)nc(N3CCOCC3)n2)c(C(F)F)n1	binding, competition with immobilised ligand	10 µM	remaining binding	91%
Cn1cc(-c2cc(F)cc(N3CCn4c(cc5c4CCCC5)C3=O)c2CO)cc(Nc2ccc(N3CCN(C4COC4)CC3)cn2)c1=O	enzyme activity, inhibitor	0.1 µM	inhibition	19%
Cn1cncc1[C@@](O)(COc1ccc(C#N)cc1-c1ccc(OC(F)(F)F)cc1)c1ccc(C#N)cc1	cell-free assay, competition with immobilised ligand	1 µM	remaining binding	100%
C#Cc1n[nH]c2c(-c3cn([C@@H](C)c4ccccn4)c(=O)[nH]c3=O)cc(F)cc12	enzyme activity, inhibitor	0.1 µM	inhibition	-0.2%
Cn1cc(-c2cccc(N3CCc4c(sc5c4CC(C)(C)C5)C3=O)c2CO)cc(Nc2ccncn2)c1=O	enzyme activity, inhibitor	1 µM	inhibition	4%
Cc1nn(C)cc1-c1nc2c(N3CCN(Cc4ccc(Cl)cc4)CC3)c(Cl)cnc2[nH]1	binding, competition with immobilised ligand	1 µM	remaining binding	100%
COc1ncccc1-c1cnn2ccc(N3CCN(C(=O)OC(C)C)CC3)nc12	binding, competition with immobilised ligand	1 µM	remaining binding	100%
C#Cc1n[nH]c2c(-c3cn([C@@H](C)c4ccccc4)c(=O)[nH]c3=O)cc(F)cc12	enzyme activity, inhibitor	0.1 µM	inhibition	-1.9%
O=c1[nH]c2ccccc2n1C1CCN(Cc2ccc(-c3[nH]c4cc5ncnc5cc4nc3-c3ccccc3)cc2)CC1	cell-free assay	0.5 µM	remaining signal	100%
